From publication PMC4475435 (Clinical therapeutics, 2015)
Where two headings read alike, the source gives them in different places. Marks after values point to notes of the source that are not given here.

Tests used:
[1] = Population-based PK model; type: in vivo, human
Outline: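 Matched case-control: overweight/obese children (≥85th percentile, CDC charts) vs normal-weight controls matched on age (±1 y), SCr (±0.4 mg/dL), nephrotoxic co-medication and ICU stay; 389 serum levels, mostly drawn after third dose, with full dosing history. One-compartment first-order model, FOCE with interaction; age and SCr on CL; weight on Vd, weight^0.75 on CL; MAP Bayesian POSTHOC individual estimates; 1000-replicate bootstrap 95% CIs.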

[2] = weight used: Weight, cited from earlier work
[3] = cited from earlier work
[4] = bootstrap analysis of 1000 replicates
[5] = obese and overweight children compared with those with normal weight
[6] = overweight/obese cases versus normal-weight controls, 87 matched pairs
[7] = 18 overweight children, age 5, 0.5–18 y
[8] = 4 normal-weight adults (Weight <115% IW), 25–30 y, weight used: Weight, SD
[9] = 6 morbidly obese adults (Weight >190% IW), 27–37 y, weight used: Weight, SD
[10] = 6 morbidly obese adults, 27–37 y, weight used: IW, SD
[11] = 24 morbidly obese adults (Weight >190% IW), 41 (7) y, weight used: Weight, SD
[12] = 24 morbidly obese adults, weight used: IW, SD
[13] = 24 normal-weight adults, weight used: IW, SD

SMILES: CN[C@H](CC(C)C)C(=O)N[C@H]1C(=O)N[C@@H](CC(N)=O)C(=O)N[C@H]2C(=O)N[C@H]3C(=O)N[C@H](C(=O)N[C@H](C(=O)O)c4cc(O)cc(O)c4-c4cc3ccc4O)[C@H](O)c3ccc(c(Cl)c3)Oc3cc2cc(c3O[C@@H]2O[C@H](CO)[C@@H](O)[C@H](O)[C@H]2O[C@H]2C[C@](C)(N)[C@H](O)[C@H](C)O2)Oc2ccc(cc2Cl)[C@H]1O [vancomycin]
- θ1, Median Bootstrap Estimate (95% CI) [1, 4]: 0.572 (0.514–0.632)
- θ2, Median Bootstrap Estimate (95% CI) [1, 4]: 0.285 (0.268–0.304)
- θ3, Median Bootstrap Estimate (95% CI) [1, 4]: 0.291 (0.165–0.395)
- θ4, Median Bootstrap Estimate (95% CI) [1, 4]: 0.742 (0.194–1.263)
- θ1, population estimate: Vd (L) = θ1 × Weight (kg) ([1]; final population PK model, 174 participants, 389 concentrations): 0.574
- decrease of weight-adjusted CL [1, 5]: 10.8%
- decrease of weight-adjusted Vd [1, 5]: 2.2%
- mean CL, based on weight, for cases lower than controls by [1, 6]: 0.014 L/kg/h
- mean Vd, based on weight, for cases lower than controls by [1, 6]: 0.012 L/kg
- Clearance, Mean (SD) or Median (Range) ([2]; 13 underweight children): 0.18 (0.09) L/kg/h
- Vd, Mean (SD) or Median (Range) ([2]; 13 underweight children): 0.97 (0.54) L/kg
- Clearance, Mean (SD) or Median (Range) [2, 7]: 0.16 (0.05) L/kg/h
- Vd, Mean (SD) or Median (Range) [2, 7]: 0.81 (0.37) L/kg
- Clearance, Mean (SD) or Median (Range) ([2]; 31 normal-weight children): 0.2 (0.08) L/kg/h
- Vd, Mean (SD) or Median (Range) ([2]; 31 normal-weight children): 1 (0.35) L/kg
- Clearance, Mean (SD) or Median (Range) [3, 8]: 0.065 (0.004) L/kg/h
- Vd, Mean (SD) or Median (Range) [3, 8]: 0.39 (0.06) L/kg
- Clearance, Mean (SD) or Median (Range) [3, 9]: 0.066 (0.01) L/kg/h
- Vd, Mean (SD) or Median (Range) [3, 9]: 0.26 (0.03) L/kg
- Clearance, Mean (SD) or Median (Range) [3, 10]: 0.174 (0.04) L/kg/h
- Vd, Mean (SD) or Median (Range) [3, 10]: 0.68 (0.07) L/kg
- Clearance, Mean (SD) or Median (Range) [3, 11]: 0.072 (0.012) L/kg/h
- Vd, Mean (SD) or Median (Range) [3, 11]: 0.32 (0.05) L/kg
- Clearance, Mean (SD) or Median (Range) [3, 12]: 0.186 (0.042) L/kg/h
- Vd, Mean (SD) or Median (Range) [3, 12]: 0.83 (0.08) L/kg
- Clearance, Mean (SD) or Median (Range) [3, 13]: 0.06 (0.024) L/kg/h
- Vd, Mean (SD) or Median (Range) [3, 13]: 0.64 (0.26) L/kg
- Vd, Mean (SD) or Median (Range) ([3]; 37 underweight adults (Weight <80% IW), weight used: IW, 95% CI 0.55–0.68): 0.62 (0.55–0.68 ^‡) L/kg
- Clearance, Mean (SD) or Median (Range) ([3]; 107 obese adults (Weight >120% LBM), weight used: Weight, range of means): 0.0366–0.051 ^† L/kg/h
- Vd, Mean (SD) or Median (Range) ([3]; 108 obese adults (Weight >130% IW), weight used: IW, 95% CI 0.82–0.97): 0.89 (0.82–0.97 ^‡) L/kg
- Vd, Mean (SD) or Median (Range) ([3]; 108 obese adults (Weight >130% IW), weight used: Weight, 95% CI 0.52–0.59): 0.56 (0.52–0.59 ^‡) L/kg
